{"data": "Results from different studies", "PDE3A": "cGMP-inhibited 3',5'-cyclic phosphodiesterase 3A (PDE3A, Homo sapiens, UniProt Q14432)", "MAPK14": "Mitogen-activated protein kinase 14 (MAPK14, Homo sapiens, UniProt Q16539)", "ADRA2C": "Alpha-2C adrenergic receptor (ADRA2C, Homo sapiens, UniProt P18825)"}
{"SMILES": "CC1=CC[C@@H](C(C)(C)O)CC1", "target": "Urease subunit beta (ureB, Helicobacter pylori, UniProt P69996)", "observed": "enzyme activity in cells", "action": "inhibitor", "method": "absorbance", "IC50": "9350 nM"}
{"SMILES": "N#Cc1ccc(COc2cccc(C3CCN(Cc4nc5ccc(C(=O)O)cc5n4C[C@@H]4CCO4)CC3)n2)c(F)c1", "target": "PDE3A", "observed": "enzyme activity", "action": "inhibitor", "IC50": "2300 nM"}
{"SMILES": "Cn1c(=O)c([N+](=O)[O-])c(Cl)c2ccccc21", "target": "Adenylate cyclase type 1 (Homo sapiens, UniProt Q08828)", "observed": "cAMP", "IC50": "300 nM"}
{"SMILES": "Cc1cnc(-c2ccc(-c3ccc(NC(=O)Nc4c(F)cc(F)cc4F)cc3F)c3c2C(=O)NC3)[nH]1", "target": "Serine/threonine-protein kinase PLK4 (PLK4, Homo sapiens, UniProt O00444)", "observed": "enzyme activity", "action": "inhibitor", "IC50": "4.8 nM"}
{"SMILES": "N#C/C(=C\\c1ccc(O)c(O)c1)C(=O)OC/C=C/c1ccccc1", "target": "Leucine-rich repeat serine/threonine-protein kinase 2 (LRRK2, Homo sapiens, UniProt Q5S007, G2019S)", "observed": "enzyme activity", "action": "inhibitor", "method": "radiometric", "IC50": "231 nM"}
{"SMILES": "COc1ccc2c(Oc3ccc4c(C(=O)Nc5ccccc5N)cccc4c3)ccnc2c1", "target": "MAPK14", "observed": "enzyme activity", "action": "inhibitor", "IC50": "> 500 nM"}
{"SMILES": "CC(C)(C)n1nc(-c2cnc3cc(OC4CC4)ccc3c2)c(C(N)=O)c1N", "target": "Death-associated protein kinase 3 (DAPK3, Homo sapiens, UniProt O43293)", "observed": "cell-free assay", "IC50": "> 10000 nM"}
{"SMILES": "CN1CCN(c2ccc(Nc3ncc4cc(C#N)c(=O)n(C5CCCC5)c4n3)cc2)CC1", "target": "Mitogen-activated protein kinase kinase kinase kinase 4 (MAP4K4, Homo sapiens, UniProt O95819)", "observed": "enzyme activity", "action": "inhibitor", "IC50": "245 nM"}
{"SMILES": "CCOCc1nc(O)c(-c2nnc(Cc3ccc(Cl)cn3)o2)c(O)c1-c1c(OC)cccc1OC", "target": "ADRA2C", "observed": "ligand displacement", "method": "radioligand", "IC50": "> 30000 nM"}
{"SMILES": "C[C@@H]1Cc2ccccc2N1C(=O)NCCCCN(C)[C@@H]1Cc2cccc3[nH]c(=O)n(c23)C1", "target": "5-hydroxytryptamine receptor 1A (HTR1A, Homo sapiens, UniProt P08908)", "observed": "ligand displacement", "method": "radioligand", "IC50": "35.8 nM"}
{"SMILES": "CC(C)(C)n1nc(-c2ccc3nc(OC4CC4)ccc3c2)c(C(N)=O)c1N", "target": "MAPK14", "observed": "cell-free assay", "IC50": "> 10000 nM"}
{"SMILES": "CC(O)C(C)C(=O)N1CCC(NC(=O)Nc2ccc(OC(F)(F)F)c(F)c2)CC1 (centres unmarked)", "target": "Bifunctional epoxide hydrolase 2 (Ephx2, Rattus norvegicus, UniProt P80299)", "observed": "enzyme activity", "action": "inhibitor", "IC50": "4.3 nM"}
{"SMILES": "Cc1cc(C)nc(NC(=S)N2CCN(c3ccncc3)CC2)c1", "target": "MAPK14", "observed": "enzyme activity", "action": "inhibitor", "method": "ADP detection", "IC50": "100 nM"}
{"SMILES": "O=C(/C=C/c1ccc(O)c(O)c1)O[C@H](Cc1ccc(O)c(O)c1)C(=O)O", "target": "Leucine-rich repeat serine/threonine-protein kinase 2 (LRRK2, Homo sapiens, UniProt Q5S007)", "observed": "enzyme activity", "action": "inhibitor", "method": "radiometric", "IC50": "1870 nM"}
{"SMILES": "CC(C)C[C@H](NC(=O)[C@H]1O[C@@H]1C(=O)O)C(=O)NCCCCN=C(N)N", "target": "Dipeptidyl peptidase 1 (CTSC, Homo sapiens, UniProt P53634)", "observed": "enzyme activity", "action": "inhibitor", "IC50": "735 nM"}
{"SMILES": "CCCCCCOC(=O)c1ccccc1C(=O)c1ccc(N(CC)CC)cc1O", "target": "Estrogen receptor (ESR1, Homo sapiens, UniProt P03372)", "observed": "reporter gene", "action": "antagonist", "IC50": "4760 nM"}
{"SMILES": "Cc1nccc2c1c(=O)n(C)c1cc(OC[C@@H](N)CC(C)C)c(C#N)cc21", "target": "ADRA2C", "observed": "cell-free assay", "IC50": "> 30000 nM"}
{"SMILES": "COc1ccc(C2=NN(C3CCCCCC3)C(=O)[C@@H]3CC=CC[C@H]23)cc1-c1ccc(C(N)=O)cc1 (relative stereo)", "target": "PDE3A", "observed": "enzyme activity", "action": "inhibitor", "IC50": "7940 nM"}
{"SMILES": "COCCOCOc1ccc(C(=O)/C=C/c2ccc(C(=O)O)cc2)cc1C12CC3CC(CC(C3)C1)C2", "target": "Inhibitor of nuclear factor kappa-B kinase subunit beta (IKBKB, Homo sapiens, UniProt O14920)", "observed": "enzyme activity", "action": "inhibitor", "method": "TR-FRET", "IC50": "16700 nM"}
{"SMILES": "CCN1CCN(c2c(Cl)cccc2NC(=O)c2ccc(Br)o2)CC1", "target": "MAPK14", "observed": "enzyme activity", "action": "inhibitor", "IC50": "> 20000 nM"}
